Results reported in ChEMBL document CHEMBL3603782, “Antimalarial benzoheterocyclic 4-aminoquinolines: Structure-activity relationship, in vivo evaluation, mechanistic and bioactivation studies” (Bioorg Med Chem, 2015).
Activity calls are given as the source filed them. No cut-off for these calls is given here.

Columns and labels:
[1] = Inhibition of beta haematin formation after 5 to 6 hrs by pyridine-ferrichrome method; format: physicochemical
Procedure, shortened: (§1)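 Modified β-haematin inhibition assay. Compounds from DMSO stocks, 0–1000 µM final, in duplicate. NP-40 added (30.55 µM). Haematin suspension added to give 0.5 M acetate pH 4.8 and 100 µM haematin, then incubated 5–6 h at 37 °C. Free haeme detected with pyridine/H2O/acetone/0.2 M HEPES pH 7.4 reagent (final pyridine ~5% v/v) plus acetone, and absorbance read.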

[2] = Metabolic stability in human liver microsomes assessed as compound remaining at […] after 30 mins by HPLC-MS/MS analysis in presence of NADPH; format: ADME; conditions: read-out: Stability
[3] = Lipophilicity, log P of the compound; format: physicochemical; conditions: octanol/water
[4] = Stability of the compound by potassium cyanide trapping method; format: physicochemical
Plasmodium falciparum [5] = experiment: Resistance index, ratio of IC50 for multidrug-resistant Plasmodium falciparum K1 to IC50 for chloroquine-sensitive Plasmodium falciparum NF54; format: functional
Procedure, shortened: (§2)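 Modified [3H]-hypoxanthine incorporation assay against P. falciparum NF54 (sensitive) and K1 (multidrug-resistant). Values are means of ≥2 or ≥3 independent experiments. The resistance index is the K1 IC50 divided by the NF54 IC50.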

Plasmodium falciparum [6] = experiment: Resistance index, ratio of IC50 for multidrug-resistant Plasmodium falciparum K1 to IC50 for Plasmodium falciparum W2; format: functional
Plasmodium falciparum [7] = experiment: Antiplasmodial activity against chloroquine-sensitive Plasmodium falciparum NF54 infected in human erythrocytes after 48 hrs by [3H]-hypoxanthine incorporation assay; format: functional, organism-based; procedure, shortened: as §2
[8] = Metabolic stability in BALB/c mouse liver microsomes assessed as compound remaining at […] after 30 mins by HPLC-MS/MS analysis in presence of NADPH; format: ADME; conditions: read-out: Stability
[9] = Stability of the compound by methoxylamine trapping method; format: physicochemical
[10] = Drug metabolism assessed as ratio of sum of compound adduct peak area to clozapine adduct peak area by GSH trapping method; format: physicochemical
Plasmodium berghei [11] = experiment: Antimalarial activity against GFP-transfected Plasmodium berghei ANKA infected in mouse assessed as reduction in parasitemia at 10 mg/kg, po qd administered for 4 days measured on day 4 post last dose by flow cytometric analysis relative to control; format: functional; design: scale not given: the % may be the effect or the level left
Plasmodium berghei [12] = experiment: Antimalarial activity against GFP-transfected Plasmodium berghei ANKA infected in mouse assessed as mean survival days at 10 mg/kg, po qd administered for 4 days; format: functional
Procedure, shortened: (§3)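 Mice (n = 3) infected with GFP-transfected P. berghei ANKA. Compound given orally, dissolved in a vehicle containing ethanol and diluted 10× with water. Multi-dose arms were dosed once daily on four consecutive days (4, 24, 48, 72 h post-infection). Parasitaemia was measured by flow cytometry, detection limit 0.1%. Activity is % reduction relative to controls. Survival was followed for 30 days.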

Plasmodium berghei [13] = experiment: Antimalarial activity against GFP-transfected Plasmodium berghei ANKA infected in mouse assessed as mean survival days at 30 mg/kg, po qd administered for 4 days; format: functional; procedure, shortened: as §3
[14] = Elimination half life in C57Bl/6 mouse at 20 mg/kg, po; format: ADME, organism-based; conditions: in vivo, read-out: beta t1/2 (converted)
Procedure, shortened: (§4)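 C57Bl/6 mice, n = 3 per route. IV group dosed 5 mg/kg in DMSO, PEG, EtOH, PPG (2:6:1:7, v/v); tail-tip blood (20 µL) at 0.08, 0.5, 1, 3, 7 and 24 h. Oral group received a single 20 mg/kg gavage as a suspension in 0.5% HPMC in water; blood at 0.5, 1, 3, 5 and 24 h. Whole-blood LC–MS/MS (10–5000 ng/mL) after methanol protein precipitation; non-compartmental analysis.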

CHO = experiment: Cytotoxicity against CHO cells by MTT assay; format: cell-based; conditions: Cricetulus griseus
Procedure, shortened: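 CHO cells, MTT assay. Stocks 20 mg/mL in DMSO, diluted in complete medium; undissolved samples tested as suspensions. Emetine served as reference (10-fold dilutions, 6 concentrations, lowest 0.001 µg/mL). IC50 derived from full dose–response curves by non-linear fitting.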

Plasmodium berghei [15] = experiment: Antimalarial activity against GFP-transfected Plasmodium berghei ANKA infected in mouse assessed as reduction in parasitemia at 50 mg/kg, po qd administered for 4 days measured on day 4 post last dose by flow cytometric analysis relative to control; format: functional; design: scale not given: the % may be the effect or the level left
Plasmodium berghei [16] = experiment: Antimalarial activity against GFP-transfected Plasmodium berghei ANKA infected in mouse assessed as mean survival days at 50 mg/kg, po qd administered for 4 days; format: functional; procedure, shortened: as §3
[17] = Selectivity index, ratio of IC50 for CHO cells to IC50 for chloroquine-sensitive Plasmodium falciparum NF54; format: toxicity, cell-based; conditions: hamster, read-out: Ratio IC50
[18] = Total clearance in C57Bl/6 mouse at 5 mg/kg, iv; format: ADME, organism-based; conditions: in vivo; procedure, shortened: as §4
[19] = Elimination half life in C57Bl/6 mouse at 5 mg/kg, iv; format: ADME, organism-based; conditions: in vivo, read-out: beta t1/2 (converted); procedure, shortened: as §4
[20] = Tmax in C57Bl/6 mouse at 20 mg/kg, po; format: ADME, organism-based; conditions: in vivo; procedure, shortened: as §4
[21] = Cmax in C57Bl/6 mouse at 5 mg/kg, iv; format: ADME, organism-based; design: dose 5 mg/kg, route intravenous; conditions: in vivo; procedure, shortened: as §4
Plasmodium berghei [22] = experiment: Antimalarial activity against GFP-transfected Plasmodium berghei ANKA infected in mouse assessed as cure rate at 50 mg/kg, po qd administered for 4 days measured over 30 days; format: functional, organism-based
[23] = Volume of distribution in C57Bl/6 mouse at 5 mg/kg, iv; format: ADME, organism-based; conditions: in vivo; procedure, shortened: as §4
Mus musculus [24] = experiment: AUC in C57Bl/6 mouse at 20 mg/kg, po; format: ADME, organism-based; conditions: in vivo; procedure, shortened: as §4
[25] = Cmax in C57Bl/6 mouse at 20 mg/kg, po; format: ADME, organism-based; design: dose 20 mg/kg, route oral; conditions: in vivo; procedure, shortened: as §4
Mus musculus [26] = experiment: AUC in C57Bl/6 mouse at 5 mg/kg, iv; format: ADME, organism-based; conditions: in vivo; procedure, shortened: as §4
Plasmodium berghei [27] = experiment: Antimalarial activity against GFP-transfected Plasmodium berghei ANKA infected in mouse assessed as mean survival days at 50 mg/kg, po; format: functional; procedure, shortened: as §3
[28] = Oral bioavailability in C57Bl/6 mouse at 20 mg/kg; format: ADME, organism-based; conditions: in vivo; procedure, shortened: as §4
Plasmodium falciparum [29] = experiment: Antiplasmodial activity against multidrug-resistant Plasmodium falciparum K1 infected in human erythrocytes after 48 hrs by [3H]-hypoxanthine incorporation assay; format: functional, organism-based; procedure, shortened: as §2
Plasmodium berghei [30] = experiment: Antimalarial activity against GFP-transfected Plasmodium berghei ANKA infected in mouse assessed as reduction in parasitemia at 50 mg/kg, po by flow cytometric analysis relative to control; format: functional; design: scale not given: the % may be the effect or the level left
Plasmodium falciparum [31] = experiment: Antiplasmodial activity against Plasmodium falciparum W2 infected in human erythrocytes after 48 hrs by [3H]-hypoxanthine incorporation assay; format: functional, organism-based
[32] = Inhibition of beta haematin formation at 1000 uM after 5 to 6 hrs by pyridine-ferrichrome method; format: physicochemical; procedure, shortened: as §1
Plasmodium berghei [33] = experiment: Antimalarial activity against GFP-transfected Plasmodium berghei ANKA infected in mouse assessed as cure rate at 10 mg/kg, po qd administered for 4 days measured over 30 days; format: functional, organism-based
Mus musculus [34] = experiment: Toxicity in mouse infected with GFP-transfected Plasmodium berghei ANKA at 50 mg/kg, po qd administered for 4 days measured over 30 days; format: organism-based; conditions: in vivo, 720 h

Structure (SMILES) | IC50 [1] | remaining at 0.5 h [2] | logP [3] | Stability [4] | Ratio IC50 (Plasmodium falciparum [5]) | Ratio IC50 (Plasmodium falciparum [6]) | IC50 (Plasmodium falciparum [7]) | remaining at 0.5 h [8] | Stability [9] | Activity (Plasmodium berghei [11]) | MSD (Plasmodium berghei [12]) | IC50 (CHO) | Activity (Plasmodium berghei [15]) | MSD (Plasmodium berghei [16]) | selectivity ratio [17] | MSD (Plasmodium berghei [27]) | IC50 (Plasmodium falciparum [29]) | Activity (Plasmodium berghei [30]) | also measured
CCNc1nc2cc(Nc3ccnc4cc(Cl)ccc34)ccc2o1 | 80.2 µM | 81% | 3.75 | Unstable | 2.15 | 1.88 | 0.466 µM | 1% | Unstable |  |  |  |  |  |  |  |  |  | 
CCNc1nc2cc(Nc3ccnc4cc(Cl)ccc34)ccc2[nH]1 |  |  |  | Unstable |  | 0.5 |  |  | Unstable |  |  |  |  |  |  |  |  |  | 
CC(C)(C)Nc1nc2cc(Nc3ccnc4cc(Cl)ccc34)ccc2s1 |  |  |  | Unstable |  | 0.79 |  |  | Unstable |  |  |  |  |  |  |  |  |  | Ratio [10]: 0.74
CCN(CC)CCCC(C)Nc1ccnc2cc(Cl)ccc12 (stereo not drawn) [CHLOROQUINE] |  |  |  |  |  |  |  |  |  | 99.9% | 16 days |  |  |  |  |  |  |  | MSD (Plasmodium berghei [13]): 24 days
Clc1ccc2c(Nc3ccc4oc(NCCCN5CCCCC5)nc4c3)ccnc2c1 | 105 µM | 70% | 4.16 |  | 3.9 |  | 0.01 µM | 49% |  | 99.8% | 15.7 days | 10.6 µM | 99.8% | >30 days | 1060 | 14 days | 0.039 µM | 99.5% | half-life [14]: 10.9 h; clearance [18]: 1.7 L/h/kg; half-life [19]: 10 h; Tmax [20]: 2.9 h; Cmax [21]: 2.74 µM; Activity (Plasmodium berghei [22]): Active; Vd [23]: 24.5 L/kg; AUC (Mus musculus [24]): 1020 (umol/L).min; Cmax [25]: 1.01 µM; AUC (Mus musculus [26]): 454 (umol/L).min; bioavailability [28]: 56%
CN(C)CCNc1nc2cc(Nc3ccnc4cc(Cl)ccc34)ccc2o1 | 363 µM | > 99% | 3.38 |  | 3.5 |  | 0.012 µM | > 99% |  | 99.9% | 24 days | 7.59 µM | 99.8% | 29.3 days | 633 | 13.7 days | 0.042 µM | 99.5% | 
Clc1ccc2c(Nc3ccc4[nH]c(NCCN5CCOCC5)nc4c3)ccnc2c1 |  |  |  |  |  | 3.93 |  |  |  |  |  |  |  |  |  |  | 0.742 µM |  | IC50 (Plasmodium falciparum [31]): 0.189 µM
O=[N+]([O-])c1ccc2oc(NCCN3CCCC3)nc2c1 |  |  |  |  |  |  | 1.64 µM |  |  |  |  |  |  |  |  |  | 2.93 µM |  | inhibition (INH) [32]: Not Active
Clc1ccc2c(Nc3ccc4oc(NCCN5CCCC5)nc4c3)ccnc2c1 | 91.5 µM | 62% |  |  | 3.73 | 2.75 | 0.015 µM | 81% |  | 99.8% | >30 days | 4.9 µM | 99.8% | >30 days | 327 | 23.3 days |  | 99.5% | Activity (Plasmodium berghei [33]): Active; Activity (Plasmodium berghei [22]): Active; Activity (Mus musculus [34]): Non-toxic
